In ChEMBL document CHEMBL4257585, “Structure-Activity Relationships of Photoswitchable Diarylethene-Based β-Hairpin Peptides as Membranolytic Antimicrobial and Anticancer Agents” (J Med Chem, 2018):
≈ marks a conversion by molar mass, not a printed value.

How the values were obtained:
[1] = Therapeutic index, ratio of HC50 for human RBC to MIC for Escherichia coli DSM 1103; type: toxicity; conditions: human red blood cells versus Escherichia coli DSM 1103
How it was run: (§1)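 Ratio of HC50 (RBC) to HeLa IC50 or to MIC against B. subtilis or E. coli; values measured in mg/mL and recalculated to μM, 2-fold dilution without curve fitting, accuracy within a factor of 2.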

[2] = Hemolytic activity against human RBC assessed as hemolysis after 30 mins by colorimetric method; type: ADME, cell-based, Erythrocyte; conditions: human red blood cells (erythrocytes)
How it was run: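 Human erythrocytes washed twice in isotonic 172 mM Tris-HCl, pH 7.6; peptides dissolved in DMSO, diluted in buffer, two independent 10-step 2-fold series from 256 or 192 μg/mL. HC50 extrapolated as 50% hemolysis concentration.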

HeLa = assay: Cytotoxicity against human HeLa cells assessed as reduction in cell viability after 24 hrs by MTT assay; type: functional, cell-based
How it was run: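 HeLa cells seeded at about 5 × 10^4 cells/mL in DMEM with 10% FBS, 2 mM glutamine, gentamicin; 24 h adaptation (37 °C, 5% CO2), then 24 h peptide exposure. MTT 4 h, formazan in DMSO read at 570 nm. 2-fold series 256–0.5 (open) or 512–1 μg/mL (closed), four repetitions; IC50 extrapolated from killing curves. Closed form handled in dim light.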

[3] = Selective ratio of HC50 for human RBC to IC50 for human HeLa cells; type: toxicity; conditions: human red blood cells versus HeLa cells; how it was run: as §1
[4] = Therapeutic index, ratio of HC50 for human RBC to MIC for Bacillus subtilis DSM 347; type: toxicity; conditions: human red blood cells versus Bacillus subtilis DSM 347; how it was run: as §1
Escherichia coli = assay: Antimicrobial activity against Escherichia coli DSM 1103 after 22 hrs by resazurin dye based spectrophotometry; type: functional; conditions: DSM 1103, 22 h
How it was run: (§2)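 2-fold broth microdilution in Mueller–Hinton medium; peptide stocks 1024 μg/mL in 50% ethanol. Exponential-phase cultures diluted to OD550 0.2, then 1:100 (B. subtilis) or 1:1000 (E. coli), giving 5 × 10^5 CFU/mL per well. Incubated 22 h, 37 °C, static; then resazurin (0.2 mg/mL solution) added for 2 h at 37 °C, read visually and spectrophotometrically. Tested in both photoforms.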

Bacillus subtilis = assay: Antimicrobial activity against Bacillus subtilis DSM 347 after 22 hrs by resazurin dye based spectrophotometry; type: functional; conditions: DSM 347, 22 h; how it was run: as §2

Structure (SMILES)	MIC (Escherichia coli)	MIC (Bacillus subtilis)	selectivity ratio [1]	HC50 at 0.5 h [2]	IC50 (HeLa)	selectivity ratio [3]	selectivity ratio [4]
Cc1sc2cc1C1=C(CCC1)c1cc(sc1C)C(=O)[C@H]1CCCN1C(=O)[C@H](C(C)C)NC(=O)[C@H](CCCN)NC(=O)[C@H](C(C)C)NC(=O)[C@@H]1CCCN1C(=O)[C@@H](Cc1ccccc1)NC(=O)[C@H](C(C)C)NC(=O)[C@H](CCCN)NC(=O)[C@H](CC(=O)NC(C)C)NC2=O	98 µM (≈ 128 µg/mL)	3 µM (≈ 3.93 µg/mL)	1.6	153 µM	66 µM	2.3	51
CC(C)C(=O)NCC[C@@H]1NC(=O)C2=CC3=C4CCCC4=C4C=C(S[C@]4(C)[C@@]3(C)S2)C(=O)[C@H]2CCCN2C(=O)[C@H](C(C)C)NC(=O)[C@H](CCCN)NC(=O)[C@H](C(C)C)NC(=O)[C@@H]2CCCN2C(=O)[C@@H](Cc2ccccc2)NC(=O)[C@H](C(C)C)NC(=O)[C@H](CCCN)NC1=O	194 µM (≈ 257 µg/mL)	48 µM (≈ 63.5 µg/mL)	2	387 µM	194 µM	2	8.1
CC[C@H](C)[C@@H]1NC(=O)C2=CC3=C4CCCC4=C4C=C(S[C@]4(C)[C@@]3(C)S2)C(=O)[C@H]2CCCN2C(=O)[C@H](CC(C)C)NC(=O)[C@H](CCCN)NC(=O)[C@H]([C@@H](C)CC)NC(=O)[C@@H]2CCCN2C(=O)[C@H]2CCCN2C(=O)[C@H](CC(C)C)NC(=O)[C@H](CCCN)NC1=O	203 µM (≈ 256 µg/mL)	6 µM (≈ 7.55 µg/mL)	0.6	120 µM	64 µM	1.9	20
CC(C)[C@@H]1NC(=O)C2=CC3=C4CCCC4=C4C=C(S[C@]4(C)[C@@]3(C)S2)C(=O)[C@H]2CCCN2C(=O)[C@H](C(C)C)NC(=O)[C@H](CCCN)N(C)C(=O)[C@H](C(C)C)NC(=O)[C@@H]2CCCN2C(=O)[C@@H](Cc2ccccc2)N(C)C(=O)[C@H](C(C)C)NC(=O)[C@H](CCCN)NC1=O	200 µM (≈ 256 µg/mL)	6 µM (≈ 7.68 µg/mL)	1	192 µM	100 µM	1.9	32
CC(C)NC(=O)C[C@@H]1NC(=O)C2=CC3=C4CCCC4=C4C=C(S[C@]4(C)[C@@]3(C)S2)C(=O)[C@H]2CCCN2C(=O)[C@H](C(C)C)NC(=O)[C@H](CCCN)NC(=O)[C@H](C(C)C)NC(=O)[C@@H]2CCCN2C(=O)[C@@H](Cc2ccccc2)NC(=O)[C@H](C(C)C)NC(=O)[C@H](CCCN)NC1=O	196 µM (≈ 257 µg/mL)	49 µM (≈ 64.2 µg/mL)	2	391 µM	196 µM	2	7.8
Cc1sc2cc1C1=C(CCC1)c1cc(sc1C)C(=O)[C@H]1CCCN1C(=O)[C@H](C(C)C)NC(=O)[C@H](CCCN)N(C)C(=O)[C@H](C(C)C)NC(=O)[C@@H]1CCCN1C(=O)[C@@H](Cc1ccccc1)N(C)C(=O)[C@H](C(C)C)NC(=O)[C@H](CCCN)NC(=O)[C@H](C(C)C)NC2=O	100 µM (≈ 128 µg/mL)	2 µM (≈ 2.56 µg/mL)	0.6	59 µM	25 µM	2.4	29.5
CC(C)[C@@H]1NC(=O)C2=CC3=C4CCCC4=C4C=C(S[C@]4(C)[C@@]3(C)S2)C(=O)[C@H]2CCCN2C(=O)[C@H]([C@@H](C)O)NC(=O)[C@H](CCCN)NC(=O)[C@H](C(C)C)NC(=O)[C@@H]2CCCN2C(=O)[C@@H](Cc2ccccc2)NC(=O)[C@H](C(C)C)NC(=O)[C@H](CCCN)NC1=O	204 µM (≈ 256 µg/mL)	51 µM (≈ 64 µg/mL)	2	408 µM	153 µM	2.7	8
CC[C@H](C)[C@@H]1NC(=O)c2cc(c(C)s2)C2=C(CCC2)c2cc(sc2C)C(=O)[C@H]2CCCN2C(=O)[C@H](CC(C)C)NC(=O)[C@H](CCCN)NC(=O)[C@H]([C@@H](C)CC)NC(=O)[C@@H]2CCCN2C(=O)[C@H]2CCCN2C(=O)[C@H](CC(C)C)NC(=O)[C@H](CCCN)NC1=O	51 µM (≈ 64.2 µg/mL)	2 µM (≈ 2.52 µg/mL)	0.2	8 µM	6 µM	1.3	4
CC[C@H](C)[C@@H]1NC(=O)C2=CC3=C4CCCC4=C4C=C(S[C@]4(C)[C@@]3(C)S2)C(=O)[C@H]2CCCN2C(=O)[C@H]([C@@H](C)CC)NC(=O)[C@H](CCCN)NC(=O)[C@H](CC(C)C)NC(=O)[C@H](CC(C)C)N(C)C(=O)[C@@H](Cc2ccccc2)NC(=O)[C@H]([C@@H](C)CC)NC(=O)[C@H](CCCN)NC1=O	191 µM (≈ 256 µg/mL)	3 µM (≈ 4.02 µg/mL)	0.1	27 µM	25 µM	1.1	9
Cc1sc2cc1C1=C(CCC1)c1cc(sc1C)C(=O)[C@H]1CCCN1C(=O)[C@H](C(C)C)NC(=O)[C@H](CCCN)NC(=O)[C@H](C(C)C)NC(=O)[C@@H]1CCCN1C(=O)[C@@H](Cc1ccccc1)NC(=O)[C@H](C(C)C)NC(=O)[C@H](CCCN)NC(=O)[C@H](CCNC(=O)C(C)C)NC2=O	97 µM (≈ 128 µg/mL)	3 µM (≈ 3.97 µg/mL)	1.8	170 µM	36 µM	4.7	56.7

The remaining compounds from weak to strong by MIC (Escherichia coli), led by results:

MIC (Escherichia coli)	MIC (Bacillus subtilis)	Structure (SMILES)	selectivity ratio [1]	HC50 at 0.5 h [2]	IC50 (HeLa)	selectivity ratio [3]	selectivity ratio [4]
94 µM (≈ 128 µg/mL)	6 µM (≈ 8.19 µg/mL)	CC(C)C[C@@H]1NC(=O)[C@H](CCCNC(=N)N)NC(=O)[C@H](C(C)C)NC(=O)C2=CC3=C4CCCC4=C4C=C(S[C@]4(C)[C@@]3(C)S2)C(=O)[C@H]2CCCN2C(=O)[C@H](CC(C)C)NC(=O)[C@H](CCCNC(=N)N)NC(=O)[C@H](C(C)C)NC(=O)[C@@H]2CCCN2C(=O)[C@@H](Cc2ccccc2)NC1=O	0.1	10 µM	35 µM	0.3	1.7
92 µM (≈ 127 µg/mL)	3 µM (≈ 4.14 µg/mL)	CC(C)[C@@H]1NC(=O)C2=CC3=C4CCCC4=C4C=C(S[C@]4(C)[C@@]3(C)S2)C(=O)[C@H]2CCCN2C(=O)[C@H](Cc2ccc(O)cc2)NC(=O)[C@H](CCCN)NC(=O)[C@H](C(C)C)NC(=O)[C@@H]2CCCN2C(=O)[C@@H](Cc2ccccc2)NC(=O)[C@H](Cc2ccc(O)cc2)NC(=O)[C@H](CCCN)NC1=O	0.1	11 µM	137 µM	0.1	3.7
35 µM (≈ 47.8 µg/mL)	3 µM (≈ 4.09 µg/mL)	Cc1sc2cc1C1=C(CCC1)c1cc(sc1C)C(=O)[C@H]1CCCN1C(=O)[C@H](CC(C)C)NC(=O)[C@H](CCCNC(=N)N)NC(=O)[C@H](C(C)C)NC(=O)[C@@H]1CCCN1C(=O)[C@@H](Cc1ccccc1)NC(=O)[C@H](CC(C)C)NC(=O)[C@H](CCCNC(=N)N)NC(=O)[C@H](C(C)C)NC2=O	0.1	2 µM	4 µM	0.5	0.7
25 µM (≈ 36.3 µg/mL)	2 µM (≈ 2.91 µg/mL)	Cc1sc2cc1C1=C(CCC1)c1cc(sc1C)C(=O)[C@H]1CCCN1C(=O)[C@H]([C@@H](C)O)NC(=O)[C@H](C13CC4CC(CC(C4)C1)C3)NC(=O)[C@H](CCCN)NC(=O)[C@@H]1CCCN1C(=O)[C@@H](Cc1ccccc1)NC(=O)[C@H](CCCN)NC(=O)[C@H](C13CC4CC(CC(C4)C1)C3)NC(=O)[C@H](CCCN)NC2=O	0.2	4 µM	9 µM	0.4	2
16 µM (≈ 23.7 µg/mL)	3 µM (≈ 4.44 µg/mL)	Cc1sc2cc1C1=C(CCC1)c1cc(sc1C)C(=O)[C@H]1CCCN1C(=O)[C@H](CCCCN)NC(=O)[C@H](C13CC4CC(CC(C4)C1)C3)NC(=O)[C@H](CCCN)NC(=O)[C@@H]1CCCN1C(=O)[C@@H](Cc1ccccc1)NC(=O)[C@H](CCCN)NC(=O)[C@H](C13CC4CC(CC(C4)C1)C3)NC(=O)[C@H](CCCN)NC2=O	0.1	1 µM	11 µM	0.1	0.3
13 µM (≈ 18.9 µg/mL)	2 µM (≈ 2.91 µg/mL)	C[C@@H](O)[C@@H]1NC(=O)[C@H](C23CC4CC(CC(C4)C2)C3)NC(=O)[C@H](CCCN)NC(=O)[C@@H]2CCCN2C(=O)[C@@H](Cc2ccccc2)NC(=O)[C@H](CCCN)NC(=O)[C@H](C23CC4CC(CC(C4)C2)C3)NC(=O)[C@H](CCCN)NC(=O)C2=CC3=C4CCCC4=C4C=C(S[C@]4(C)[C@@]3(C)S2)C(=O)[C@H]2CCCN2C1=O	0.1	13 µM	11 µM	1.2	6.5
8 µM (≈ 11.8 µg/mL)	3 µM (≈ 4.44 µg/mL)	C[C@]12SC3=CC1=C1CCCC1=C1C=C(S[C@@]12C)C(=O)[C@H]1CCCN1C(=O)[C@H](CCCCN)NC(=O)[C@H](C12CC4CC(CC(C4)C1)C2)NC(=O)[C@H](CCCN)NC(=O)[C@@H]1CCCN1C(=O)[C@@H](Cc1ccccc1)NC(=O)[C@H](CCCN)NC(=O)[C@H](C12CC4CC(CC(C4)C1)C2)NC(=O)[C@H](CCCN)NC3=O	0.1	1 µM	11 µM	0.1	0.3
